Reference: ChEMBL document CHEMBL1137210, “DNA binding ligands with improved in vitro and in vivo potency against drug-resistant Staphylococcus aureus” (2004)
Values after ≈ are worked out from the molar mass of the structure shown.

Tests used:
Type in all cases: functional
[1] = system: Staphylococcus aureus; assay: Minimum inhibitory concentration required for antibacterial activity against methicillin-resistant Staphylococcus aureus with 2% human plasma albumin
How it was run: (§1)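 MRSA ATCC 27660, with 2% human plasma albumin added to the test medium during MIC determination.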

[2] = system: Staphylococcus aureus; assay: Minimum inhibitory concentration required for antibacterial activity against methicillin-resistant Staphylococcus aureus 27660
[3] = system: Staphylococcus aureus; assay: Minimum inhibitory concentration required for antibacterial activity against methicillin-susceptible Staphylococcus aureus 13709
[4] = system: Mus musculus; assay: No. of mice survived infected intraperitoneally with methicillin-resistant Staphylococcus aureus after 5 days of treatment at a dose of 1 mg/kg (Total mice tested 5)
How it was run: (§2)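 Mouse peritonitis model: intraperitoneal infection with a 5–10 × LD50 inoculum of MRSA ATCC 27660. A single intravenous dose was given 1 h post-infection, alongside vehicle and vancomycin controls. Animals were monitored for 5 days, with survival as the primary endpoint; 5 mice per dose group.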

[5] = system: Mus musculus; assay: No. of mice survived infected intraperitoneally with methicillin-resistant Staphylococcus aureus after 5 days of treatment at a dose of 3 mg/kg (Total mice tested 5); how it was run: as §2
[6] = system: Mus musculus; assay: No. of mice survived infected intraperitoneally with methicillin-resistant Staphylococcus aureus after 5 days of treatment at a dose of 10 mg/kg (Total mice tested 5); how it was run: as §2
[7] = system: Mus musculus; assay: No. of mice survived infected intraperitoneally with methicillin-resistant Staphylococcus aureus after 5 days of treatment at a dose of 25 mg/kg (Total mice tested 5); conditions: route intravenous; how it was run: as §2
[8] = system: Staphylococcus aureus; assay: Minimum inhibitory concentration required for antibacterial activity against methicillin-susceptible Staphylococcus aureus 13709; value ranges from <0.03-0.06
[9] = system: Staphylococcus aureus; assay: Minimum inhibitory concentration required for antibacterial activity against methicillin-resistant Staphylococcus aureus 27660; value ranges from 0.03-0.06
[10] = system: Staphylococcus aureus; assay: Minimum inhibitory concentration required for antibacterial activity against methicillin-resistant Staphylococcus aureus with 2% human plasma albumin; value ranges from 0.25-1; how it was run: as §1
[11] = system: Enterococcus faecium; assay: Minimum inhibitory concentration required for antibacterial activity against vancomycin-resistant Enterococcus faecium 51559
[12] = system: Streptococcus pneumoniae; assay: Minimum inhibitory concentration required for antibacterial activity against penicillin-resistant Streptococcus pneumoniae 51422
[13] = system: Staphylococcus aureus; assay: Minimum inhibitory concentration required for antibacterial activity against methicillin-resistant Staphylococcus aureus with 2% human plasma albumin; value ranges from 0.13-1; how it was run: as §1
[14] = system: Staphylococcus aureus; assay: Minimum inhibitory concentration required for antibacterial activity against vancomycin-resistant Staphylococcus aureus HMC3
[15] = system: Staphylococcus aureus; assay: Minimum inhibitory concentration required for antibacterial activity against methicillin-resistant Staphylococcus aureus with 2% human plasma albumin; value ranges from 0.13-0.25; how it was run: as §1
[16] = system: Staphylococcus aureus; assay: Minimum inhibitory concentration required for antibacterial activity against methicillin-resistant Staphylococcus aureus 27660; value ranges from 0.25-0.5
[17] = system: Staphylococcus aureus; assay: Minimum inhibitory concentration required for antibacterial activity against methicillin-susceptible Staphylococcus aureus 13709; value ranges from 0.13-0.06
[18] = system: Staphylococcus aureus; assay: Minimum inhibitory concentration required for antibacterial activity against methicillin-resistant Staphylococcus aureus with 2% human plasma albumin; value ranges from 1-2; how it was run: as §1
[19] = system: Staphylococcus aureus; assay: Minimum inhibitory concentration required for antibacterial activity against methicillin-resistant Staphylococcus aureus with 4% human plasma albumin
How it was run: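 MIC against MRSA determined with 4% human plasma albumin present in the test medium.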

[20] = system: Staphylococcus aureus; assay: Minimum inhibitory concentration required for antibacterial activity against methicillin-resistant Staphylococcus aureus 27660; value ranges from 0.06-0.13
[21] = system: Staphylococcus aureus; assay: Minimum inhibitory concentration required for antibacterial activity against methicillin-susceptible Staphylococcus aureus 13709; value ranges from 0.03-0.06
[22] = Staphylococcus aureus, Plasma, read-out: MIC

Row | SMILES | MIC [1, 22] [µg/mL] | MIC [2] [µg/mL] | MIC [3] [µg/mL] | Efficacy [7] | MIC [11] [µg/mL] | MIC [12] [µg/mL] | other results
1 | Cn1cc(NC(=O)c2ccc(NC(=O)c3cc(NC(=O)c4cc5ccccc5cn4)cn3C)cc2)cc1C(=O)NCCN1CCN(CCO)CC1 | > 32 | 16 (≈ 23.1 µM) | 32 (≈ 46.3 µM) | – | – | – | –
2 | COC1CCN(CCNC(=O)c2cc(NC(=O)c3ccc(NC(=O)c4cc(NC(=O)c5cc6ccccc6cn5)cn4C)cc3)cn2C)CC1 | 8 (≈ 11.8 µM) | 1 (≈ 1.48 µM) | 1 (≈ 1.48 µM) | – | – | – | –
3 | Cn1cc(NC(=O)c2cc3ccccc3cn2)cc1C(=O)Nc1ccc(C(=O)Nc2cn(C)c(C(=O)NCCN3CCC(O)CC3)n2)cc1 | – | – | – | 5 | – | – | Efficacy [4]: 0; Efficacy [5]: 2; Efficacy [6]: 5; MIC [8]: 0.06 µg/mL (≈ 0.0904 µM); MIC [9]: 0.06 µg/mL (≈ 0.0904 µM); MIC [10]: 1 µg/mL (≈ 1.51 µM)
4 | Cn1cc(NC(=O)c2ccc(NC(=O)c3nc(NC(=O)c4cc5ccccc5cn4)cn3C)cc2)nc1C(=O)NCCN1CCOCC1 | 1 (≈ 1.54 µM) | 0.06 (≈ 0.0922 µM) | 0.13 (≈ 0.2 µM) | – | 0.13 (≈ 0.2 µM) | 0.25 (≈ 0.384 µM) | –
5 | Cn1cc(NC(=O)c2ccc(NC(=O)c3nc(NC(=O)c4cc5ccccc5cn4)cn3C)cc2)cc1C(=O)NCCN1CCOCC1 | 32 (≈ 49.3 µM) | 16 (≈ 24.6 µM) | 2 (≈ 3.08 µM) | – | 0.5 (≈ 0.77 µM) | 0.5 (≈ 0.77 µM) | –
6 | Cn1cc(NC(=O)c2cc3cc4c(cc3s2)OCO4)cc1C(=O)Nc1ccc(C(=O)Nc2cn(C)c(C(=O)NCCN3CCC(O)CC3)n2)cc1 | – | 0.008 (≈ 0.0112 µM) | 0.008 (≈ 0.0112 µM) | – | – | – | Efficacy [4]: 3; Efficacy [5]: 4; MIC [13]: 1 µg/mL (≈ 1.4 µM); MIC [14]: 0.008 µg/mL (≈ 0.0112 µM)
7 | COC1CCN(CCNC(=O)c2nc(NC(=O)c3ccc(NC(=O)c4cc(NC(=O)c5cc6ccccc6cn5)cn4C)cc3)cn2C)CC1 | – | 0.03 (≈ 0.0443 µM) | 0.03 (≈ 0.0443 µM) | 2 | – | – | MIC [15]: 0.25 µg/mL (≈ 0.369 µM)
8 | COCCN(CCNC(=O)c1nc(NC(=O)c2ccc(NC(=O)c3cc(NC(=O)c4cc5ccccc5cn4)cn3C)cc2)cn1C)CCOC | – | – | – | 0 | – | – | MIC [16]: 0.5 µg/mL (≈ 0.719 µM); MIC [17]: 0.13 µg/mL (≈ 0.187 µM); MIC [18]: 2 µg/mL (≈ 2.87 µM)
9 | Cn1cc(NC(=O)c2cc3ccccc3cn2)cc1C(=O)Nc1ccc(C(=O)Nc2cn(C)c(C(=O)NCCN3CCN(CCO)CC3)n2)cc1 | 1 (≈ 1.44 µM) | 0.06 (≈ 0.0866 µM) | 0.06 (≈ 0.0866 µM) | 5 | – | – | –
10 | COCCN(CCNC(=O)c1cc(NC(=O)c2ccc(NC(=O)c3cc(NC(=O)c4cc5ccccc5cn4)cn3C)cc2)cn1C)CCOC | 32 (≈ 46.1 µM) | 8 (≈ 11.5 µM) | 4 (≈ 5.76 µM) | – | – | – | –
11 | Cn1cc(NC(=O)c2ccc(NC(=O)c3cc(NC(=O)c4cc5ccccc5cn4)cn3C)cc2)cc1C(=O)NCCN1CCC(O)CC1 | – | 0.5 (≈ 0.754 µM) | 0.5 (≈ 0.754 µM) | – | – | – | MIC [19]: 16 µg/mL (≈ 24.1 µM)
12 | Cn1cc(NC(=O)c2cc3ccccc3cn2)cc1C(=O)Nc1ccc(C(=O)Nc2cn(C)c(C(=O)NCCN3CCOCC3)n2)cc1 | 0.13 (≈ 0.2 µM) | 0.008 (≈ 0.0123 µM) | 0.008 (≈ 0.0123 µM) | – | 0.008 (≈ 0.0123 µM) | 0.03 (≈ 0.0462 µM) | Efficacy [6]: 1; MIC [14]: 0.008 µg/mL (≈ 0.0123 µM)
13 | Cn1cc(NC(=O)c2ccc(NC(=O)c3cc(NC(=O)c4cc5ccccc5cn4)cn3C)cc2)cc1C(=O)NCCN1CCOCC1 | 1 (≈ 1.54 µM) | 0.06 (≈ 0.0925 µM) | 0.06 (≈ 0.0925 µM) | 5 | 1 (≈ 1.54 µM) | 0.06 (≈ 0.0925 µM) | Efficacy [5]: 0; Efficacy [6]: 3; MIC [20]: 0.13 µg/mL (≈ 0.2 µM); MIC [1]: 1 µg/mL (≈ 1.54 µM); MIC [21]: 0.06 µg/mL (≈ 0.0925 µM); MIC [14]: 0.25 µg/mL (≈ 0.385 µM)
